From paper PMC3690436 (Journal of nuclear medicine : official publication, Society …, 2009)

Legend:
P-gp [1] = biological target: T1, P-gp (Homo sapiens, UniProt P08183); conditions: cited from earlier work
[2] = humans; ref Ulrich Elben, written communication, 2008; cited from earlier work
[3] = Tolerability of tariquidar in healthy volunteers; format: in vivo, human; conditions: 2 mg/kg BW i.v., 5 healthy male subjects
P-gp [4] = biological target: T1, P-gp; experiment: Rhodamine-123 efflux assay in peripheral white blood cells; format: cell-based
How it was run: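 Fresh whole blood (18 mL) was drawn from each of the 5 volunteers before dosing. Isolated white blood cells were incubated at 37°C with Rh-123 (0.2 μg/mL) and 10 dilutions of test compound in DMSO (final 0.01 nM–1 μM), in duplicate. Rh-123 accumulation (mean fluorescence per cell) was read by FACS. EC50 came from hyperbolic dose-response fits, given as mean±SD over the 5 donors.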

[5] = Tariquidar concentration in venous plasma by LC/MS; format: in vivo, human
[6] = biological target: P-gp at the human blood-brain barrier (Homo sapiens, UniProt P08183)
Chain of P-gp at the human blood-brain barrier (P08183 whole entry): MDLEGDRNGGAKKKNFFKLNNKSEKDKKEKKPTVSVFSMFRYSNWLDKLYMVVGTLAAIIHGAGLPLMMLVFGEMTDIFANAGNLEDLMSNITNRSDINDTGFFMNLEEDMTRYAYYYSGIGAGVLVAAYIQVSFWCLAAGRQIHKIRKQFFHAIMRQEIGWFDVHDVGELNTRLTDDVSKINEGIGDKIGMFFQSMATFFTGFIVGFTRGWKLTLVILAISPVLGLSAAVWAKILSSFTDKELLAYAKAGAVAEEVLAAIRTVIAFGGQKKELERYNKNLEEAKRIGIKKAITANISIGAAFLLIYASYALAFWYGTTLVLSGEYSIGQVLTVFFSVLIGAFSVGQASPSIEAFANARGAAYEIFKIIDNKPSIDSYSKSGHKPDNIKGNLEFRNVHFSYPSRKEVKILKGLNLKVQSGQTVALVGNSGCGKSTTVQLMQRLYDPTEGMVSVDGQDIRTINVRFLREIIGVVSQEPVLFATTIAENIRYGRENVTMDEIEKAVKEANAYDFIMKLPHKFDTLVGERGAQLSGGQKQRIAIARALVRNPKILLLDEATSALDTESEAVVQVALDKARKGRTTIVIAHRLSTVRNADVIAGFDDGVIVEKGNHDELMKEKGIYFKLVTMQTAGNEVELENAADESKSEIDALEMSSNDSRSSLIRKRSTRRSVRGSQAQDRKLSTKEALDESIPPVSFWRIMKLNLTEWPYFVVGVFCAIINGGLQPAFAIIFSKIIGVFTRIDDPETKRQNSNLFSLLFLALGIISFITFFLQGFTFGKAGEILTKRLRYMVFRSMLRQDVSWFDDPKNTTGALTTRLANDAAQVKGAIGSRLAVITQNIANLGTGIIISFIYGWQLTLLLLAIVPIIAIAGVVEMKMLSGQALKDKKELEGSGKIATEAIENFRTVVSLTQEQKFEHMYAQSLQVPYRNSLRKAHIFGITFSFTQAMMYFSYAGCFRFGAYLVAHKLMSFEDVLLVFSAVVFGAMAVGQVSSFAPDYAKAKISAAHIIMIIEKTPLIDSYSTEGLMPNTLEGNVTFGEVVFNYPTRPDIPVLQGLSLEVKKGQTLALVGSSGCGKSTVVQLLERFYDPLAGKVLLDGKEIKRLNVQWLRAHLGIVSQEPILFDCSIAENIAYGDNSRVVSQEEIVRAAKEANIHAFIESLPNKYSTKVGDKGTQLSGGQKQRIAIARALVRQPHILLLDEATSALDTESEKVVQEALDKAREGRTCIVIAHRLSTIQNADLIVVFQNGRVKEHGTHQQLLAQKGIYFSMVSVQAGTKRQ

MRP1 = conditions: cited from earlier work
P-gp [7] = conditions: rats, cited from earlier work
P-gp [8] = conditions: in vitro; cited from earlier work
[9] = cited from earlier work
[10] = Arterial blood and metabolite analysis of; format: in vivo, human; conditions: 2 mg/kg i.v.
P-gp [11] = conditions: non-human primates, infusion of 20 mg/kg/2 hr; cited from earlier work

T1 sequence (P08183 whole entry): as above

SMILES: C=C[C@H]1C[N@@]2CC[C@H]1C[C@@H]2[C@@H](O)c1ccnc2ccc(OC)cc12 [quinidine]
- CNS pharmacologic effect of loperamide when inhibitor co-administered (P-gp [1]; 8 healthy volunteers): caused respiratory depression

SMILES: COc1cc2c(cc1OC)CN(CCc1ccc(NC(=O)c3cc(OC)c(OC)cc3NC(=O)c3cnc4ccccc4c3)cc1)CC2 [tariquidar, Tariquidar]
- Binding to plasma proteins [2]: 99.5%
- Mild adverse events possibly related to study medication [3]: mild hypotension, headache and nausea, each in one patient and dizziness in 2 patients
- Tolerability [3]: well tolerated without occurrence of severe or serious adverse events
- EC50 (P-gp [4]): 0.773 nM
- Plasma concentration of tariquidar during the second PET scan ([5]; 200-240 min after start of infusion, 2 mg/kg i.v., mean±SD): 490 ± 166 ng/mL
- Plasma concentration relative to EC50 for inhibition of Rh-123 efflux ([5]; at 24 h after tariquidar infusion): 424 fold
- Concentration of unbound tariquidar in plasma ([5]; at the time of the second scan, corrected for 99.5% protein binding): 2.45 ± 0.83 ng/mL
- Plasma concentration relative to EC50 for inhibition of Rh-123 efflux ([5]; during second PET scan): 980 fold
- concentration at 24 h ([5]; male, human, plasma, intravenous, 2 mg/kg): 212 ± 24 ng/mL
- Maximum increase of brain radioactivity versus baseline (t=40 min) ([6]; scan 1, at 5 min after end of tariquidar infusion (t=75 min), 2 mg/kg i.v.): +74%
- Increase of brain radioactivity versus baseline (t=40 min) ([6]; scan 1, at 35 min after end of tariquidar infusion (t=115 min), on average): +10%
- Inhibition of MRP1 (MRP1): does not inhibit
- CNS activity of loperamide (reduction in pupil diameter) after inhibitor (P-gp [1]; humans, tariquidar 2 mg/kg BW): not affected
- Plasma tariquidar concentration at the time of the PET scan (P-gp [7]; 15 mg/kg): about 1,400 ng/mL
- Increase of (R)-11C-verapamil DVs (P-gp [7]; plasma tariquidar levels about 500 ng/mL): 3-4 fold
- Increase of the (R)-11C-verapamil DV (P-gp [7]; tariquidar 15 mg/kg): 12 fold
- Duration of P-gp inhibitory effect after removal from the incubation medium (P-gp [8]): up to 22 h
- Tariquidar-related material in plasma existing as unchanged parent compound ([9]; monkey plasma): > 95%
- Elimination half-life ([9]; monkey): 5 h
- Influence of tariquidar on the metabolism of (R)-11C-verapamil [10]: did not have significant influence

SMILES: C/C=C/C[C@@H](C)C(=O)[C@H]1C(=O)N[C@@H](C(C)C)C(=O)N(C)CC(=O)N(C)[C@@H](CC(C)C)C(=O)N[C@@H](C(C)C)C(=O)N(C)[C@@H](CC(C)C)C(=O)N[C@@H](C)C(=O)N[C@H](C)C(=O)N(C)[C@@H](CC(C)C)C(=O)N(C)[C@@H](CC(C)C)C(=O)N(C)[C@@H](C(C)C)C(=O)N1C [valspodar]
- Increase of brain uptake of racemic 11C-verapamil (P-gp [11]): 4.61 fold
